# Source: PubChem (Johns Hopkins Ion Channel Center)
# Shown are actives, neighbours in structure and some others; about 3.7% of the full set was active somewhere.
# Kir21 block = blocks the mouse Kir2.1 inward-rectifier potassium channel. HEK293-Kir2.1, FluxOR thallium flux fluorescence; stronger effect = lower value. B-score at 10 µM. hit rate 0.85% among 310,000;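 active = fluorescence ratio B-score at or below minus 3 SD of library scores, with starting-brightness B-score within 2 SD, cut at about -4.2 in these data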;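 also: channel flux triggered by added potassium and thallium sulfate stimulus; B-score of peak minus minimum fluorescence over baseline after thallium stimulus; more negative B-score means stronger Kir2.1 block with less thallium influx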
# KCNK9 inh-1 = human KCNK9 channel inhibition; HEK293 KCNK9, FluxOR thallium flux fluorescence; stronger effect = lower value; B-score at 10 µM; Q9NPC2; hit rate 1.2% among 310,000; AID 488922;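 active = ratio B-score over 3 SD below the library mean, with starting fluorescence within 5 SD of its mean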;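 also: negative B-score means less thallium flux so channel inhibition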
# Target sequence (Q9NPC2 whole entry, looked up): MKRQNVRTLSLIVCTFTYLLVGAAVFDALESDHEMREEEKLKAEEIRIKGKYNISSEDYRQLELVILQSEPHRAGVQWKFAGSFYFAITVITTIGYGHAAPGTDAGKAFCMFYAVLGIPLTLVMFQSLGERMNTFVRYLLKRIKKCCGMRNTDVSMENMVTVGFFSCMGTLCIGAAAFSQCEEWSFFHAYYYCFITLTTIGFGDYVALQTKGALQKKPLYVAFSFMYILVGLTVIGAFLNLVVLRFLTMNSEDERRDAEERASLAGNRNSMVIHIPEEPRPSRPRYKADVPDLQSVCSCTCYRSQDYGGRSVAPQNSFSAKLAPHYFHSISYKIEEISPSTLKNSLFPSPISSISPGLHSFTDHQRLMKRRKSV
# KCNK3 inh = human KCNK3 channel inhibition, primary screen. hit rate 0.84% among 340,000. O14649. AID 602410. CHO-KCNK3 thallium flux, FluxOR fluorescence; stronger effect = lower value. B-score at 10 µM;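 active = B-score under library mean minus 4 SD, starting fluorescence ratio at most library mean plus 5 SD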;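 also: more negative B-score means stronger inhibition of thallium flux through KCNK3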
# Target sequence (O14649 whole entry, looked up): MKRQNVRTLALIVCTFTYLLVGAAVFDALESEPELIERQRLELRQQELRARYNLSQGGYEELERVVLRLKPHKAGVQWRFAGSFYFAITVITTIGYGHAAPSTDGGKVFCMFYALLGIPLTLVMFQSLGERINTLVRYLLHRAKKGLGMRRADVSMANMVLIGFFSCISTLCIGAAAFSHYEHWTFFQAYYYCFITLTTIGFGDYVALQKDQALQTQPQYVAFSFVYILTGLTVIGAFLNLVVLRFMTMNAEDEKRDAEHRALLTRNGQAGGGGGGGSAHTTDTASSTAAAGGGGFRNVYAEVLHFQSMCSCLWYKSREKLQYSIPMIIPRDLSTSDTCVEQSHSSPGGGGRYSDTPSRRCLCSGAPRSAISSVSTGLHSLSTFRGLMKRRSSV
# hERG rescue = compounds protecting human hERG from proarrhythmic drug block | activation (rescue from dofetilide block), less the hit threshold, % at 10 µM | Q12809 | hit rate 0.51% among 310,000 | AID 1511 | CHO-hERG, FluxOR thallium flux, dofetilide IC70 present;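 active = activation above the mean of controls blocked by dofetilide plus 5 SD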;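 also: thallium influx through hERG after potassium depolarization seen as dye fluorescence rise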
# KCNQ1 inh = blocks the human KCNQ1 potassium channel; P51787; CHO-K1 KCNQ1, FluxOR thallium flux fluorescence; stronger effect = higher value; B-score at 10 µM; hit rate 1.3% among 310,000; AID 2642;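 active = compounds whose thallium flux B-score, printed positive for inhibition, exceeds three library SD while starting fluorescence stays within three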;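 also: channel opened by potassium depolarization with thallium stimulus after 20 min compound exposure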
# KCNQ1 act = human KCNQ1 channel potentiation or activation; B-score at 10 µM; hit rate 0.35% among 310,000; P51787; CHO-K1 KCNQ1, thallium flux FluxOR fluorescence; stronger effect = higher value;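 active = fluorescence ratio B-score, a plate-corrected score, at least three library SD, with initial intensity B-score within 5 SD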
#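 Assay system: CHO-K1 cells stably expressing KCNQ1. Medium: assay buffer for compound exposure, DMSO matched across wells. Timing: 37 °C overnight plating, 90-min dark dye load, 20-min compound pretreatment. Signal: kinetic FluxOR fluorescence, 10 s baseline plus 110 s post-stimulus.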
# hERG inh = hERG (human) inhibition as Kir2.1 counter-screen | shares compounds with Kir21 block | hERG-expressing cells, thallium flux | inhibition, % at 10 µM | hit rate 20% among 320 | AID 2236;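 also: host cells are CHO cells stably expressing hERG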
# KCNK9 inh-2 = tests whether Kir2.1 inhibitors also affect human KCNK9 | shares compounds with Kir21 block | KCNK9-expressing cells, ion flux inhibition | inhibition, % at 10 µM | hit rate 5% among 320 | AID 2329
# Kir2-1 patch inh = inhibitors of mouse Kir2.1 potassium channel; shares compounds with Kir21 block; Kir2.1 cells, automated patch-clamp current inhibition; inhibition, % at 25 µM; hit rate 71% among 320; AID 463252
# KCNQ1 block val = reconfirmed blocker of the human KCNQ1 potassium channel; shares compounds with KCNQ1 inh; inhibition, % at 10 µM; KCNQ1 cell line, FluxOR thallium flux fluorescence; hit rate 93% among 1,600;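 active = primary screen active, with duplicate mean exceeding buffer control mean plus 3 SD of buffer wells, cut at about 28% in these data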;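 also: 0% = buffer control ratio and 100% = XE991 inhibitor control ratio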
# CHO Tl flux = counter-screen for KCNQ1 inhibitors: effect in parental CHO cells. parental CHO-K1, FluxOR thallium flux fluorescence ratio; stronger effect = lower value; zero means no signal rise above baseline. fluorescence ratio (Tl flux) at 10 µM. hit rate 21% among 1,600. shares compounds with KCNQ1 inh;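 active = mean of duplicate thallium-flux fluorescence ratios in parental host cells more than 5 SD below the buffer control mean, cut at about 0.38 in these data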;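 also: ratio is peak minus minimum fluorescence divided by baseline fluorescence; actives read low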
# KCNQ2 inh = selectivity of KCNQ1 inhibitors: inhibition of rat KCNQ2 channel; hit rate 71% among 1,600; inhibition, % at 10 µM; shares compounds with KCNQ1 inh; KCNQ2 cells, FluxOR thallium flux fluorescence;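 active = mean percent inhibition of the KCNQ2 thallium signal more than 5 SD above the buffer-only control wells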;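 also: KCNQ2 expressed in CHO cells; 0% = buffer control wells and 100% = XE-991 inhibitor control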
# KCNQ1-KCNE1 inh = selectivity of KCNQ1 inhibitors: inhibition of human KCNQ1/KCNE1 channel | shares compounds with KCNQ1 inh | KCNQ1/KCNE1 cells, FluxOR thallium flux fluorescence | inhibition, % at 10 µM | hit rate 77% among 1,600 | AID 652147;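 active = mean percent inhibition of duplicate wells above the buffer-only control mean plus 3 SD of those controls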;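 also: 0% = buffer only wells and 100% = XE-991 inhibitor control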
# Numbers without * were called inactive; i = inactive; nt = no result given. Unless noted, no rule for the calls is given here.
SMILES,Kir21 block,KCNK9 inh-1,KCNK3 inh,hERG rescue,KCNQ1 inh,KCNQ1 act,others
Cc1ccc2c(c1)C1CN(C)CCC1N2C(=O)Nc1cccc(Cl)c1 (stereo not given),-1.41,i,i,-13.4,7*,i,KCNQ1 block val=0.0;CHO Tl flux=0.49;KCNQ2 inh=i;KCNQ1-KCNE1 inh=i
COc1ccc(CN2CCCC(C(=O)c3sccc3C)C2)cc1O (stereo not given),-6.18*,i,i,1.0,i,i,hERG inh=i;KCNK9 inh-2=i;Kir2-1 patch inh=i
O=C1OC(c2ccc(Cl)cc2)=N/C1=C\N1CC2CC(C1)c1cccc(=O)n1C2 (stereo not given),0.48,i,i,-19.3,i,i,
CC[n+]1c(/C=C/N(C)c2ccccc2)sc2ccc(Cl)cc21,0.38,i,i,-22.9,6*,i,
Cc1nc(Cl)sc1C(=O)Nc1ccc2ccccc2c1,2.29,i,i,-7.0,i,i,
CN1[C@H]2CC[C@@H]1C(C(=O)N1CCOCC1)=C(O)C2,nt,nt,i,nt,nt,nt,
Cc1ccc(NC(=O)c2cc(-c3ccccc3)n(CCCN3CCOCC3)c2C)cc1,-2.36,i,i,-8.2,6*,i,KCNQ1 block val=81.0*;CHO Tl flux=0.451;KCNQ2 inh=61.7%*;KCNQ1-KCNE1 inh=125.0%*
O=c1[nH]c(=S)[nH]c(O)c1N=Nc1ccc(S(=O)(=O)N2CCc3ccccc32)cc1,-0.12,i,i,12.7*,i,i,
COc1ccc2ccccc2c1CNCCc1ccccc1,-8.95*,i,i,-9.9,i,i,hERG inh=i;KCNK9 inh-2=i;Kir2-1 patch inh=29.0%*
CCc1ccc(CNCCc2c[nH]c3ccccc23)cc1,-14.6*,i,i,-9.7,i,i,hERG inh=53.0%*;KCNK9 inh-2=i;Kir2-1 patch inh=60.5%*
COc1cc(C)c(CNCCc2c[nH]c3ccccc23)cc1C,-6.92*,i,i,-8.2,i,i,hERG inh=i;KCNK9 inh-2=i;Kir2-1 patch inh=9.0%*
Cn1cc(C(=O)NCc2ccccc2)c2ccccc21,-1.72,i,i,3.2,i,i,
Oc1ccc(/C=N/NP(=S)(c2ccccc2)c2ccccc2)c(O)c1O,-1.05,i,i,-11.7,i,i,
Clc1ccc(CNCCc2ccc3c(c2)OCO3)cc1,-8.77*,i,i,-10.4,i,i,
CC1CN(c2ccccn2)C(C)CN1C(=O)C(O)(c1ccccc1)c1ccccc1 (stereo not given),nt,nt,i,nt,nt,nt,
COc1cc(CN2CCCC(C(=O)c3sccc3C)C2)cc(OC)c1O (stereo not given),-0.03,i,i,-6.7,i,i,
CCCCCn1c(=O)c(C(=O)Nc2ncccc2C)c(O)c2ccccc21,1.73,i,i,-7.3,i,i,
COC(=O)C1=C(c2ccc(OC)c(OC)c2)C[C@@H]2CC[C@H]1N2C(=O)NC1CCCCC1,nt,nt,i,nt,nt,nt,
CC(C)(C)c1nc(N2CCN(C(=O)c3ccco3)CC2)c2nnn(Cc3ccccc3Cl)c2n1,0.28,i,i,-11.6,7*,i,KCNQ1 block val=116.5*;CHO Tl flux=0.364*;KCNQ2 inh=101.3%*;KCNQ1-KCNE1 inh=135.5%*
C[C@@H]1C[C@H]2OC(=O)C3(CO3)[C@H]2[C@H](O)[C@]2(C)C(=O)C3OC3[C@@H]12 (stereo not given in full),-0.07,i,nt,-3.0,i,i,
CC(NC1CCCCC1)C(O)C12CC3CC(CC(C3)C1)C2 (stereo not given),-0.39,i,i,0.7,i,i,
CCCCn1c(=O)c(C(=O)NCc2ccccc2OC)c(O)c2ccccc21,0.93,i,i,-10.2,7*,i,KCNQ1 block val=56.5*;CHO Tl flux=0.474;KCNQ2 inh=75.7%*;KCNQ1-KCNE1 inh=48.5%*
Cc1ccc(CN2CCN(Cc3ccccc3F)CC2)cc1,-10.7*,i,i,-8.8,i,i,hERG inh=i;KCNK9 inh-2=i;Kir2-1 patch inh=57.8%*
COc1ccc(CNCCc2c[nH]c3ccccc23)c(OC)c1C,-8.42*,i,i,-6.5,i,i,hERG inh=i;KCNK9 inh-2=i;Kir2-1 patch inh=4.1%*
Cc1ccc(-n2c(C)nc3cc(Cl)ccc3c2=O)nc1,0.73,i,i,-2.7,i,i,
SMILES,Kir21 block,KCNK9 inh-1,KCNK3 inh,hERG rescue,KCNQ1 inh,KCNQ1 act,others
Oc1cc(Cl)ccc1Oc1ccc(Cl)cc1Cl,1.19,-7.29*,i,-5.5,9*,i,KCNQ1 block val=51.5*;CHO Tl flux=0.464;KCNQ2 inh=i;KCNQ1-KCNE1 inh=86.0%*
COCCNCCOc1ccc(C(C)(C)c2ccccc2)cc1,-11.6*,i,i,-4.3,i,i,
O=C1CC(=O)N(c2cccc(C(F)(F)F)c2)C(=O)N1,-0.62,i,i,-0.9,i,i,
CCN1/C(=C\C=C\C2=[N+](CC)c3ccccc3C2(C)C)C(C)(C)c2ccccc21,-12.9,i,i,-55.6,21*,i,
CCC(=NCCOc1ccc(Cl)cc1)c1c(O)n(C)c(=O)n(C)c1=O,-0.32,i,i,-30.8,7*,i,KCNQ1 block val=122.5*;CHO Tl flux=0.344*;KCNQ2 inh=114.3%*;KCNQ1-KCNE1 inh=144.5%*
COc1ccc(S(=O)(=O)N2CC3CC(C2)c2cccc(=O)n2C3)cc1 (stereo not given),2.19,i,i,-7.2,i,i,
COc1cc(CN=C(C)c2c(O)n(C3CCCCC3)c(=O)[nH]c2=O)cc(OC)c1,-0.25,i,i,-8.2,6*,i,KCNQ1 block val=0.0;CHO Tl flux=0.503;KCNQ2 inh=80.3%*;KCNQ1-KCNE1 inh=i
